Reference: ChEMBL document CHEMBL4613274, “Chimeric Peptidomimetics of SOCS 3 Able to Interact with JAK2 as Anti-inflammatory Compounds” (ACS Med Chem Lett, 2020)
Calls of active or inactive are those of the source. The rule behind the calls is not given here. Square brackets hold non-standard residues; d marks the D form. Peptide text beside a SMILES is read from it. βAla = NCCC(=O)O

Tests used:
[1] = target: Signal transducer and activator of transcription 3 (Mus musculus) (UniProt P42227); assay: (§1) Inhibition of IFNgamma and IL6 induced STAT3 nuclear translocation in mouse VSMC cells at 5 uM pretreated for 90 mins using TAMRA-conjugated peptide followed by IFNgamma and IL6 stimulation for 1 hr by DAPI staining based immunofluorescence assay relative to control; assay type: cell-based
Signal transducer and activator of transcription 3 (Mus musculus), sequence (P42227 whole entry): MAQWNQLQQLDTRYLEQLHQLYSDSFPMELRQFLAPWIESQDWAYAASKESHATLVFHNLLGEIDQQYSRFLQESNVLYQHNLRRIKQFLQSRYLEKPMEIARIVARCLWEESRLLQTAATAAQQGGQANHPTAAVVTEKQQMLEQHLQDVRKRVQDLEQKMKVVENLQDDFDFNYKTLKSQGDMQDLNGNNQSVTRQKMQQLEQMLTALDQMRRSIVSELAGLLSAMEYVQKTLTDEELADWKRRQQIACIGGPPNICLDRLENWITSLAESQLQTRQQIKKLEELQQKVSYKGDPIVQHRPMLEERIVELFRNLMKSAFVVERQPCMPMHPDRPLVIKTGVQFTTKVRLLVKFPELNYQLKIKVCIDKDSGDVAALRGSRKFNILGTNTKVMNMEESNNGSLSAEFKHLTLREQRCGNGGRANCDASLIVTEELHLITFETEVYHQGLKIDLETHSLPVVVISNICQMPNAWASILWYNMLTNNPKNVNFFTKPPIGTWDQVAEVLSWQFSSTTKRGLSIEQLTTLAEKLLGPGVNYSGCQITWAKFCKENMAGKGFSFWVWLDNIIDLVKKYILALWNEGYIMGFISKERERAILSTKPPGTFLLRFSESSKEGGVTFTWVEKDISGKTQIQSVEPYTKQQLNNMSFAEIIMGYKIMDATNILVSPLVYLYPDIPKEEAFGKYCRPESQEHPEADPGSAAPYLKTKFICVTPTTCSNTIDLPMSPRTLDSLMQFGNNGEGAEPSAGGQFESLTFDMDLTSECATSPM
In short: (§2)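 Primary mouse VSMCs stimulated with IFNγ+IL-6 with or without TAMRA-labeled peptide 5 μM; immunofluorescence for phospho-STAT3 with DAPI nuclear counterstain, confocal imaging. P-STAT3 fluorescence intensity given as percentage, mean ± SEM, n = 3 independent experiments.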

[2] = Drug distribution in cytoplasm of mouse VSMC measured after 2 hrs by confocal microscopy; assay type: ADME, subcellular; conditions: in vitro
In short: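 Primary murine vascular smooth muscle cells exposed to fluorescent (TAMRA-labeled), Tat 48–60-conjugated peptides; uptake and subcellular distribution imaged by confocal microscopy after 2 h.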

[3] = Stability of compound in FBS assessed as residual concentration at 80 uM incubated for 2 hrs by RP-HPLC analysis; assay type: physicochemical; conditions: cattle, fetal bovine serum (FBS); read-out: Stability
In short: (§3)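 Pure peptides incubated in fetal bovine serum; decrease of chromatographic peak area followed over time, expressed as area percentage remaining.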

[4] = target: Signal transducer and activator of transcription 3 (Mus musculus) (UniProt P42227); assay: as §1, with “activation” for “nuclear translocation”, “cells assessed as decrease in STAT3 phosphorylation” for “cells”; assay type: cell-based; in short: as §2
[5] = test system: RAW264.7; assay: Antiinflammatory activity against mouse RAW264.7 cells assessed as reduction in IFNgamma and IL6-induced mRNA expression of Cxcl10 at […] pretreated for 90 mind followed by IFNgamma and IL6 stimulation for 1 hr by Trizol reagent based RT-PCR analysis; assay type: functional, cell-based
In short: (§4)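 RAW264.7 murine macrophage-like cells; peptides (conjugated to HIV Tat 48–60 for cell entry) or Ala/Arg negative-control peptide at 12.5 μM, then IFNγ+IL-6 stimulation 1 h. Cxcl10, Ccl5 and Nox2 mRNA quantified by real-time PCR.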

[6] = target: Tyrosine-protein kinase JAK2 (Homo sapiens, UniProt O60674); assay: Binding affinity to human N-terminal His-tagged JAK2 catalytic domain (826 to 1132 end residues) at 25 degree C by microscale thermophoresis assay
Tyrosine-protein kinase JAK2, sequence (O60674 whole entry, the tested form may be a part): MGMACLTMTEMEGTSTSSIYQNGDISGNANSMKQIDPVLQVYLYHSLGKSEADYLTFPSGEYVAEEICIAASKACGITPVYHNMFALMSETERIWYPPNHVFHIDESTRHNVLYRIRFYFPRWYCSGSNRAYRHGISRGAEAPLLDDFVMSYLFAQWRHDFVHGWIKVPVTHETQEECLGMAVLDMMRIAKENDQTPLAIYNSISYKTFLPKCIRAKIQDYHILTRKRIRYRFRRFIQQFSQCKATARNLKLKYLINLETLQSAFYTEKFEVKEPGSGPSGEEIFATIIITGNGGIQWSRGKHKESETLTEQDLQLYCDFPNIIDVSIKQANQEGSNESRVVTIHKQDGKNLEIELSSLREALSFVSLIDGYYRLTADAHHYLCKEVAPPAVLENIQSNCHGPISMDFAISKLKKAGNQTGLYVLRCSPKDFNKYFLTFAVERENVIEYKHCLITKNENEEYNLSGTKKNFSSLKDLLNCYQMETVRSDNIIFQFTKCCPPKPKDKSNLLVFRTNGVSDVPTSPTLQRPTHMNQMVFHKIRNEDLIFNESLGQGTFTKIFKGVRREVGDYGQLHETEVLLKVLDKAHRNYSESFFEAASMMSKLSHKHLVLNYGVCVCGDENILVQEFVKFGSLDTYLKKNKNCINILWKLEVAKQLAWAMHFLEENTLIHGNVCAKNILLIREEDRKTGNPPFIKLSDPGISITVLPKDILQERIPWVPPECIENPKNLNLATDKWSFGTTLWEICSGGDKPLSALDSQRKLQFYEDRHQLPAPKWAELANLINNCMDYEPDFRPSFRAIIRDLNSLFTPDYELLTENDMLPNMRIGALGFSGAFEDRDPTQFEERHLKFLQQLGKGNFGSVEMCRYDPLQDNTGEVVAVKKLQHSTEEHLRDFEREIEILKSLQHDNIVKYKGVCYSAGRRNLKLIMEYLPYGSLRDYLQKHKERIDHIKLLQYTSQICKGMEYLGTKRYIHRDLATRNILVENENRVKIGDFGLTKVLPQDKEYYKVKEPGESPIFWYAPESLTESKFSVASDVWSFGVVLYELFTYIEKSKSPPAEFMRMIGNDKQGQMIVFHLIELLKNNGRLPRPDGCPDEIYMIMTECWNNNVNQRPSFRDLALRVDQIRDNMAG
In short: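 JAK2 catalytic domain binding by microscale thermophoresis; labeled target with 1:1 serial dilutions of peptide (14–16 samples) from stocks of ~404–409 μM in labeling buffer pH 7.5. Temperature-induced fluorescence change plotted versus peptide concentration; KD from fitting of binding isotherm.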

[7] = test system: RAW264.7; assay: Antiinflammatory activity against mouse RAW264.7 cells assessed as reduction in IFNgamma and IL6-induced mRNA expression of Ccl5 at […] pretreated for 90 mind followed by IFNgamma and IL6 stimulation for 1 hr by Trizol reagent based RT-PCR analysis; assay type: functional, cell-based; in short: as §4
[8] = Stability of compound in FBS assessed as decrease in chromatographic peak at 80 uM incubated up to 4 hrs by RP-HPLC analysis; assay type: physicochemical; conditions: cattle; in short: as §3
[9] = test system: RAW264.7; assay: Antioxidant activity against mouse RAW264.7 cells assessed as reduction in IFNgamma and IL6-induced mRNA expression of Nox2 at […] pretreated for 90 mind followed by IFNgamma and IL6 stimulation for 1 hr by Trizol reagent based RT-PCR analysis; assay type: functional, cell-based; in short: as §4
[10] = Stability of compound in FBS assessed as drug degradation at 80 uM incubated for 2 hrs by RP-HPLC analysis; assay type: physicochemical; conditions: cattle, fetal bovine serum (FBS); read-out: Drug degradation; in short: as §3

CC(=O)N[C@@H](CCCCN)C(=O)NCCC(=O)N[C@@H](Cc1ccccc1)C(=O)N[C@@H](CO)C(=O)N[C@@H](CO)C(=O)N[C@@H](CCCCN)C(=O)N[C@@H](CO)C(=O)N[C@@H](CCC(=O)O)C(=O)N[C@@H](Cc1ccc(O)cc1)C(=O)N[C@@H](CCC(N)=O)C(=O)N[C@@H](CC(C)C)C(=O)NCCC(=O)NCCC(=O)N[C@@H](Cc1ccccc1)C(=O)N[C@@H](Cc1ccc(O)cc1)C(=O)N[C@@H](Cc1c[nH]c2ccccc12)C(=O)N[C@@H](CO)C(=O)N[C@@H](C)C(=O)N[C@H](C(=O)N[C@H](C(N)=O)[C@@H](C)O)C(C)C (Ac-K[βAla]FSSKSEYQL[βAla][βAla]FYWSAVT-NH2)
inhibition [1]: Active
Drug uptake [2]: Active
remaining at 2 h, 80 µM [3]: 70%
inhibition [4]: 65%
Activity [5]: Active
Activity [6]: Dose-dependent effect
Kd [6]: 11 µM
Activity [7]: Active
Stability [8]: Stable
Activity [9]: Active

Ac-AAARAAARAAARAAARAAARAAAA-NH2
inhibition [1]: inactive
Activity [5]: inactive
Activity [7]: inactive
Activity [9]: inactive

Ac-VVNAVRKLQESGFYWSAVT-NH2
Activity [6]: Dose-dependent effect
Stability [8]: Stable

CC(=O)N[C@@H](CC(C)C)C(=O)N[C@@H](CCCCN)C(=O)N[C@H](C(=O)N[C@@H](Cc1ccccc1)C(=O)N[C@@H](CO)C(=O)N[C@@H](CO)C(=O)N[C@@H](CCCCN)C(=O)N[C@@H](CO)C(=O)N[C@@H](CCC(=O)O)C(=O)N[C@@H](Cc1ccc(O)cc1)C(=O)N[C@@H](CCC(N)=O)C(=O)N[C@@H](CC(C)C)C(=O)N[C@H](C(=O)N[C@H](C(=O)N[C@@H](CC(N)=O)C(=O)N[C@@H](C)C(=O)N[C@H](C(=O)N[C@@H](CCCNC(=N)N)C(=O)N[C@@H](CCCCN)C(=O)N[C@@H](CC(C)C)C(=O)N[C@@H](CCC(N)=O)C(=O)N[C@@H](CCC(=O)O)C(=O)N[C@@H](CO)C(=O)NCC(N)=O)C(C)C)C(C)C)C(C)C)[C@@H](C)O
inhibition [1]: Active
Drug uptake [2]: Active
remaining at 2 h, 80 µM [3]: 40%
inhibition [4]: 65%
Activity [5]: Active
Activity [7]: Active
Activity [9]: Active

Ac-FSSKSEYQLVVNAVRKLQESGFYWSAVT-NH2
Activity [6]: Dose-dependent effect
Stability [8]: Stable
metabolised at 2 h, 80 µM [10]: 100%
